# Results reported in ChEMBL document CHEMBL1159028, “Antimicrobial agents from Licaria puchuri-major and their synergistic effect with polygodial” (1992).
# Test system: Cutibacterium acnes
# Test: Antimicrobial activity against Propionibacterium acnes ATCC 11827 after 2 days by twofold serial broth dilution method
# Format: functional
# Conditions: ATCC 11827, 48 h
# Summary of the method: (§1)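 ATCC strains were revived from freeze-dried stock, then grown in medium of 0.8% nutrient broth, 0.5% yeast extract and 0.1% glucose. Twofold serial broth dilution used compound in DMF (1% DMF final), with a top concentration of 800 µg/ml. Cultures were stationary for 2 days, and growth was read as turbidity at OD 660 nm. MIC was the lowest concentration with no growth.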
row,Structure (SMILES),MIC
1,C=C(C)[C@H]1CC=C(C)CC1 [D-LIMONENE],50 µg/mL
2,CC1=CCC(C(C)C)=CC1 [GAMMA-TERPINENE],50 µg/mL
3,CC1=CC[C@@H](C(C)(C)O)CC1 [ALPHA-TERPINEOL],100 µg/mL
4,C=CCc1ccc2c(c1)OCO2 [SAFROLE],50 µg/mL
5,C=C1CC/C=C(/C)CC[C@@H]2[C@@H]1CC2(C)C [CARYOPHYLLENE],6.25 µg/mL
6,C=CC(C)(O)CCC=C(C)C (stereo not given) [LINALOOL],200 µg/mL

# Test system: Cyberlindnera jadinii
# Test: Antimicrobial activity against Candida utilis ATCC 9226 after 2 days by twofold serial broth dilution method
# Format: functional
# Conditions: Williopsis jadinii, ATCC 9226, 48 h
# Summary of the method: (§2)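 Yeasts were grown in 2.5% malt extract broth. Twofold serial broth dilution used compound in DMF (1% DMF final), with a top concentration of 800 µg/ml. After 2 days of stationary culture, turbidity was read at OD 660 nm. MIC was the lowest concentration with no growth. Checkerboard combinations with polygodial were tested at least twice per fungus.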
row,Structure (SMILES),MIC
1,C=C(C)[C@H]1CC=C(C)CC1 [D-LIMONENE],200 µg/mL
2,CC1=CCC(C(C)C)=CC1 [GAMMA-TERPINENE],100 µg/mL
3,CC1=CC[C@@H](C(C)(C)O)CC1 [ALPHA-TERPINEOL],800 µg/mL
4,C=CCc1ccc2c(c1)OCO2 [SAFROLE],200 µg/mL
5,CC1(C)CCC[C@]2(C)[C@@H](C=O)C(C=O)=CC[C@@H]12 [POLYGODIAL],6.25 µg/mL
6,C=C1CC/C=C(/C)CC[C@@H]2[C@@H]1CC2(C)C [CARYOPHYLLENE],> 800 µg/mL
7,C=CC(C)(O)CCC=C(C)C (stereo not given) [LINALOOL],400 µg/mL

# Test system: Bacillus subtilis
# Test: Antimicrobial activity against Bacillus subtilis ATCC 9372 after 2 days by twofold serial broth dilution method
# Format: functional
# Conditions: ATCC 9372, 48 h
# Summary of the method: as §1
row,Structure (SMILES),MIC
1,C=C(C)[C@H]1CC=C(C)CC1 [D-LIMONENE],800 µg/mL
2,CC1=CCC(C(C)C)=CC1 [GAMMA-TERPINENE],> 800 µg/mL
3,CC1=CC[C@@H](C(C)(C)O)CC1 [ALPHA-TERPINEOL],800 µg/mL
4,C=CCc1ccc2c(c1)OCO2 [SAFROLE],400 µg/mL
5,C=C1CC/C=C(/C)CC[C@@H]2[C@@H]1CC2(C)C [CARYOPHYLLENE],50 µg/mL
6,C=CC(C)(O)CCC=C(C)C (stereo not given) [LINALOOL],800 µg/mL

# Test system: Malassezia furfur
# Test: Antimicrobial activity against Pityrosporum ovale ATCC 14521 by twofold serial broth dilution method
# Format: functional
# Conditions: not given
# Summary of the method: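 Medium: 1% bactopeptone, 0.5% yeast extract, 1% glucose and 0.1% corn oil. Twofold broth dilution used compound in DMF (1% final), with a top concentration of 800 µg/ml. Culture was stationary for 2 days, and growth was scored visually. MIC was the lowest concentration without growth. Checkerboard combinations with polygodial were tested at least twice.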
row,Structure (SMILES),MIC
1,C=C(C)[C@H]1CC=C(C)CC1 [D-LIMONENE],200 µg/mL
2,CC1=CCC(C(C)C)=CC1 [GAMMA-TERPINENE],800 µg/mL
3,CC1=CC[C@@H](C(C)(C)O)CC1 [ALPHA-TERPINEOL],400 µg/mL
4,C=CCc1ccc2c(c1)OCO2 [SAFROLE],100 µg/mL
5,CC1(C)CCC[C@]2(C)[C@@H](C=O)C(C=O)=CC[C@@H]12 [POLYGODIAL],50 µg/mL
6,C=C1CC/C=C(/C)CC[C@@H]2[C@@H]1CC2(C)C [CARYOPHYLLENE],> 800 µg/mL
7,C=CC(C)(O)CCC=C(C)C (stereo not given) [LINALOOL],400 µg/mL

# Test system: Corynebacterium ammoniagenes
# Test: Antimicrobial activity against Brevibacterium ammoniagenes ATCC 6872 after 2 days by twofold serial broth dilution method
# Format: functional
# Conditions: ATCC 6872, 48 h
# Summary of the method: as §1
row,Structure (SMILES),MIC
1,C=C(C)[C@H]1CC=C(C)CC1 [D-LIMONENE],> 800 µg/mL
2,CC1=CCC(C(C)C)=CC1 [GAMMA-TERPINENE],> 800 µg/mL
3,CC1=CC[C@@H](C(C)(C)O)CC1 [ALPHA-TERPINEOL],> 800 µg/mL
4,C=CCc1ccc2c(c1)OCO2 [SAFROLE],> 800 µg/mL
5,C=C1CC/C=C(/C)CC[C@@H]2[C@@H]1CC2(C)C [CARYOPHYLLENE],100 µg/mL
6,C=CC(C)(O)CCC=C(C)C (stereo not given) [LINALOOL],800 µg/mL

# Test system: Escherichia coli
# Test: Antimicrobial activity against Escherichia coli ATCC 9637 after 2 days by twofold serial broth dilution method
# Format: functional
# Conditions: ATCC 9637, 48 h
# Summary of the method: as §1
row,Structure (SMILES),MIC
1,C=C(C)[C@H]1CC=C(C)CC1 [D-LIMONENE],> 800 µg/mL
2,CC1=CCC(C(C)C)=CC1 [GAMMA-TERPINENE],> 800 µg/mL
3,CC1=CC[C@@H](C(C)(C)O)CC1 [ALPHA-TERPINEOL],800 µg/mL
4,C=CCc1ccc2c(c1)OCO2 [SAFROLE],400 µg/mL
5,C=C1CC/C=C(/C)CC[C@@H]2[C@@H]1CC2(C)C [CARYOPHYLLENE],> 800 µg/mL
6,C=CC(C)(O)CCC=C(C)C (stereo not given) [LINALOOL],> 800 µg/mL

# Test system: Penicillium chrysogenum
# Test: Antimicrobial activity against Penicillium chrysogenum ATCC 10106 after 5 days by twofold serial broth dilution method
# Format: functional
# Conditions: ATCC 10106, 120 h
# Summary of the method: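 Mould was grown in 2.5% malt extract broth with shaking. Compound in DMF (1% final) was serially diluted twofold, to a maximum of 800 µg/ml. Growth was judged by eye after 5 days. MIC was the lowest concentration showing no growth.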
row,Structure (SMILES),MIC
1,C=C(C)[C@H]1CC=C(C)CC1 [D-LIMONENE],> 800 µg/mL
2,CC1=CCC(C(C)C)=CC1 [GAMMA-TERPINENE],> 800 µg/mL
3,CC1=CC[C@@H](C(C)(C)O)CC1 [ALPHA-TERPINEOL],400 µg/mL
4,C=CCc1ccc2c(c1)OCO2 [SAFROLE],> 800 µg/mL
5,C=C1CC/C=C(/C)CC[C@@H]2[C@@H]1CC2(C)C [CARYOPHYLLENE],> 800 µg/mL
6,C=CC(C)(O)CCC=C(C)C (stereo not given) [LINALOOL],800 µg/mL

# Test system: Streptococcus mutans
# Test: Antimicrobial activity against Streptococcus mutans ATCC 25175 after 2 days by twofold serial broth dilution method
# Format: functional
# Conditions: ATCC 25175, 48 h
# Summary of the method: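 ATCC strain grown in 3.7% brain heart infusion broth. Twofold serial broth dilution used compound dissolved in DMF (1% DMF final), with a top concentration of 800 µg/ml. After 2 days of stationary culture, growth was read as turbidity at OD 660 nm. MIC was the lowest concentration with no growth.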
row,Structure (SMILES),MIC
1,C=C(C)[C@H]1CC=C(C)CC1 [D-LIMONENE],100 µg/mL
2,CC1=CCC(C(C)C)=CC1 [GAMMA-TERPINENE],100 µg/mL
3,CC1=CC[C@@H](C(C)(C)O)CC1 [ALPHA-TERPINEOL],400 µg/mL
4,C=CCc1ccc2c(c1)OCO2 [SAFROLE],100 µg/mL
5,C=C1CC/C=C(/C)CC[C@@H]2[C@@H]1CC2(C)C [CARYOPHYLLENE],> 800 µg/mL
6,C=CC(C)(O)CCC=C(C)C (stereo not given) [LINALOOL],400 µg/mL

# Test system: Klebsiella aerogenes
# Test: Antimicrobial activity against Enterobacter aerogenes ATCC 13048 after 2 days by twofold serial broth dilution method
# Format: functional
# Conditions: ATCC 13048, 48 h
# Summary of the method: as §1
row,Structure (SMILES),MIC
1,C=C(C)[C@H]1CC=C(C)CC1 [D-LIMONENE],> 800 µg/mL
2,CC1=CCC(C(C)C)=CC1 [GAMMA-TERPINENE],> 800 µg/mL
3,CC1=CC[C@@H](C(C)(C)O)CC1 [ALPHA-TERPINEOL],> 800 µg/mL
4,C=CCc1ccc2c(c1)OCO2 [SAFROLE],> 800 µg/mL
5,C=C1CC/C=C(/C)CC[C@@H]2[C@@H]1CC2(C)C [CARYOPHYLLENE],> 800 µg/mL
6,C=CC(C)(O)CCC=C(C)C (stereo not given) [LINALOOL],> 800 µg/mL

# Test system: Saccharomyces cerevisiae
# Test: Antimicrobial activity against Saccharomyces cerevisiae ATCC 7754 after 2 days by twofold serial broth dilution method
# Format: functional
# Conditions: ATCC 7754, 48 h
# Summary of the method: as §2
row,Structure (SMILES),MIC
1,C=C(C)[C@H]1CC=C(C)CC1 [D-LIMONENE],50 µg/mL
2,CC1=CCC(C(C)C)=CC1 [GAMMA-TERPINENE],50 µg/mL
3,CC1=CC[C@@H](C(C)(C)O)CC1 [ALPHA-TERPINEOL],800 µg/mL
4,C=CCc1ccc2c(c1)OCO2 [SAFROLE],200 µg/mL
5,CC1(C)CCC[C@]2(C)[C@@H](C=O)C(C=O)=CC[C@@H]12 [POLYGODIAL],3.13 µg/mL
6,C=C1CC/C=C(/C)CC[C@@H]2[C@@H]1CC2(C)C [CARYOPHYLLENE],> 800 µg/mL
7,C=CC(C)(O)CCC=C(C)C (stereo not given) [LINALOOL],800 µg/mL

# Test system: Staphylococcus aureus
# Test: Antimicrobial activity against Staphylococcus aureus ATCC 12598 after 2 days by twofold serial broth dilution method
# Format: functional
# Conditions: ATCC 12598, 48 h
# Summary of the method: as §1
row,Structure (SMILES),MIC
1,C=C(C)[C@H]1CC=C(C)CC1 [D-LIMONENE],> 800 µg/mL
2,CC1=CCC(C(C)C)=CC1 [GAMMA-TERPINENE],> 800 µg/mL
3,CC1=CC[C@@H](C(C)(C)O)CC1 [ALPHA-TERPINEOL],> 800 µg/mL
4,C=CCc1ccc2c(c1)OCO2 [SAFROLE],> 800 µg/mL
5,C=C1CC/C=C(/C)CC[C@@H]2[C@@H]1CC2(C)C [CARYOPHYLLENE],> 800 µg/mL
6,C=CC(C)(O)CCC=C(C)C (stereo not given) [LINALOOL],> 800 µg/mL

# Test system: Pseudomonas aeruginosa
# Test: Antimicrobial activity against Pseudomonas aeruginosa ATCC 10145 after 2 days by twofold serial broth dilution method
# Format: functional
# Conditions: ATCC 10145, 48 h
# Summary of the method: as §1
row,Structure (SMILES),MIC
1,C=C(C)[C@H]1CC=C(C)CC1 [D-LIMONENE],> 800 µg/mL
2,CC1=CCC(C(C)C)=CC1 [GAMMA-TERPINENE],> 800 µg/mL
3,CC1=CC[C@@H](C(C)(C)O)CC1 [ALPHA-TERPINEOL],> 800 µg/mL
4,C=CCc1ccc2c(c1)OCO2 [SAFROLE],> 800 µg/mL
5,C=C1CC/C=C(/C)CC[C@@H]2[C@@H]1CC2(C)C [CARYOPHYLLENE],> 800 µg/mL
6,C=CC(C)(O)CCC=C(C)C (stereo not given) [LINALOOL],> 800 µg/mL
